Assay outcomes as filed in PubChem.
HIF act: HIF pathway transcriptional activation | AID 1910 | hit rate 0.32% among 300,000 | U2OS HRE-luciferase reporter, luminescence; normalized: DMSO 0%, desferrioxamine 100% | activation, % at 7.5 µM (by protocol);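 active = mean activation of at least 10% of the iron chelator positive control signal, with at least half of replicates also reaching 10%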
Calb FLC: affects C. albicans growth with fluconazole; AID 1979; C. albicans CaCi-2 (fluconazole-resistant clinical isolate) + fluconazole, Alamar Blue growth, 48 h; hit rate 0.57% among 300,000; growth inhibition, % (concentration not given with the values);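 active = growth inhibition above about 58% in most replicates, limit read from the data, passing the limit was not always enough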;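 note: all wells also contain fluconazole at 8 µg/ml as a sub-toxic cotreatment; 0% = median of DMSO wells and 100% = median of geldanamycin control wells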
FXN GAA850 act: activators of GAA850 frataxin (FXN) promoter. activation, % at 6 µM. AID 540364. HEK293 lucGAA850 FXN promoter luciferase reporter, 24 h; percent of 10 µM SAHA response. hit rate 0.56% among 360,000;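 active = activation above the average of all compounds screened plus 3 SD, cutoff fixed separately per campaign, cut at about 7.5% in these data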;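 note: 0% = DMSO wells and 100% = 10 µM SAHA wells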
procasp3 activ: activators of human procaspase-3; P42574; recombinant procaspase-3 D3A, Ac-DEVD-pNA absorbance 405 nm; activation, % at 8.5 µM; hit rate 0.11% among 330,000;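 active = activation above the mean of all tested compounds plus 3 SD, cut at about 21% in these data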;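 note: 0% = DMSO alone and 100% = DMSO wells spiked with extra 5 µM PC-3 D3A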
Target sequence (P42574 whole entry D9A/D28A/D175A): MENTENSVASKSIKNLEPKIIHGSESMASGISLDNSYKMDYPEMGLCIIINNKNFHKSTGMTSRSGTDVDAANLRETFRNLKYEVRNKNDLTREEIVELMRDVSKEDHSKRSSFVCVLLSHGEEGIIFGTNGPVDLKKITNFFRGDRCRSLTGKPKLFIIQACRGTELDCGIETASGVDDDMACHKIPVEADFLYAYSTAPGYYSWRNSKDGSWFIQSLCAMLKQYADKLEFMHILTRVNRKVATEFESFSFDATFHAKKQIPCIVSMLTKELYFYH
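Assay system: Procaspase-3 D3A mutant, all three cleavage aspartates alanine. Buffer or medium: Zinc-free HEPES saline buffer with Triton X-100. Times: 1 h compound preincubation, 2 h substrate hydrolysis at 25 °C. Measured by: 405 nm absorbance of p-nitroaniline, reads at 0 and 120 min. Read-out basis: percent activation relative to control range. Replicates: singlicate.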
proCasp7 act: counter-screen for procaspase-3 activators: activators of human procaspase-7 | P55210 | recombinant procaspase-7, Ac-DEVD-pNA absorbance 405 nm; D23A/D198A/D206A triple mutant, cannot self-cleave; scale: DMSO 0, 5 µM enzyme 100 | activation, % at 8.5 µM | hit rate 0.093% among 330,000;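 active = percent activation above the screen-wide mean plus 3 SD, cut at about 25% in these data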
Target sequence (P55210 whole entry D23A/D198A/D206A): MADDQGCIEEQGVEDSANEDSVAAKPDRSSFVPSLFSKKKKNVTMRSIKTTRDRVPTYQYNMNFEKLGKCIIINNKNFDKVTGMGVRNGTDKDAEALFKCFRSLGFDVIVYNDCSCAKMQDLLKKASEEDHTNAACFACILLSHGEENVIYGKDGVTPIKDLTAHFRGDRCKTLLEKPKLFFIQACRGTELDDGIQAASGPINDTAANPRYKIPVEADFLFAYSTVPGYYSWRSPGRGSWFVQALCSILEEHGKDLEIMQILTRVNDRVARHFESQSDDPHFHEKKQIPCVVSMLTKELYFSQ
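signal = Epi-absorbance of released pNA at 405 nm, two timepoints | assay system = Uncleavable procaspase-7 mutant enzyme | reagent = Ac-DEVD-pNA substrate, 400 µM as added | times = 1 h enzyme–compound preincubation and 2 h substrate reaction, both 25 °C | benchmarks = low DMSO alone, high DMSO plus 5 µM PC-7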
Neddyl block: blocks human cullin neddylation | inhibition, % at 25 µM | TR-FRET cullin neddylation, biochemical | hit rate 0.58% among 360,000 | P61081+Q13564; in the data active = inhibition above about 36%
GAA30 FXN cntr: GAA30 FXN promoter activation counter-screen | activation, % at 6 µM | shares compounds with FXN GAA850 act | hit rate 66% among 1,900 | HEK293 lucGAA30 FXN promoter luciferase, 24 h; DMSO = 0%, 5 µM ipriflavone = 100%;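 active = mean activation above the mean of solvent-only control wells plus 3 SD, cut at about 22% in these data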;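 note: counterscreen of GAA850 promoter hits where activity marks nonselective or luminescence artifacts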
GAA850 confirm: GAA850 FXN promoter activation confirmation; shares compounds with FXN GAA850 act; HEK293 lucGAA850 FXN promoter luciferase reporter, 24 h; 100% = activation by SAHA; activation, % at 6 µM; hit rate 86% among 1,900; AID 588351;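 active = mean activation above a set limit taken from the primary screen, cut at about 8% in these data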;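 note: 0% = DMSO wells and 100% = 10 µM SAHA wells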
* marks the source's active call; other numbers are inactive results; x = no result shown; ! = a repeat was not active. Only some compounds are listed: those with a hit (about 1.9% of all), similar ones and a draw of the others.

SMILES	HIF act	Calb FLC	FXN GAA850 act	procasp3 activ	proCasp7 act	Neddyl block	GAA30 FXN cntr	GAA850 confirm
COc1ccc(/C(C)=N/Nc2cccc(C(=O)O)c2)cc1OC	0.5	-2.7	4.5	-0.6	-7.2	14.0	x	x
Cc1nc2oc3ccccc3c(=O)c2cc1C(=O)O	0.6	1.3	0.2	12.0	5.3	-19.1	x	x
Cc1nc(SCC(=O)c2cccs2)c2oc3ccccc3c2n1	1.1	9.4	7.6*	-0.1	6.3	-268.9	100.5*	38.8*
Oc1ccc(/C=N/N2CCCCC2)cc1O	-0.2	6.6	12.3*	-9.1	4.0	-11.5	54.9*	28.4*
CCOC(=O)c1cc2ccccc2n1C1CCN(CCc2ccccc2)CC1	x	x	x	x	x	0.2	x	x
O=C(O)CN(c1ccccn1)S(=O)(=O)c1ccc(Cl)cc1	-31.1	13.1	1.3	-1.4	-5.2	33.1	x	x
N#Cc1cc(Oc2cccc3cccnc23)c(-n2nnc3ccccc32)cc1C#N	-2.0	0.5	7.7*	-7.4	-8.0	-3.8	-1.5	15.1*
C[C@H]1c2cccc(O)c2C(O)=C2C(=O)C3(O)C(O)=C(C(N)=O)C(=O)[C@@H](N(C)C)[C@@H]3[C@@H](O)[C@@H]21 (stereo partly drawn)	x	x	16.7*	-5.8	-3.1	14.4	22.0*	2.5
O=C(Nc1ccc(Br)cc1)c1cccc(-n2cnnn2)c1	0.3	2.7	-1.1	2.6	1.1	-0.1	x	x
FC(F)Oc1ccccc1/C=N/n1cnc2ccccc21	2.9	19.5	8.0*	-2.2	-8.3	7.4	95.5*	28.6*
Cc1ccc(OCCSc2nc(N)cc(N)n2)cc1	4.2	11.4	9.1*	1.1	-6.3	3.7	110.0*	37.4*
CCn1c2ccccc2c2nc3cc(C(=O)O)ccc3nc21	x	x	11.9*	x	x	28.9	100.5*	27.1*
CC(C)=CC(=O)NCCc1ccccc1	0.6	-3.6	15.0*	0.4	9.0	-6.2	74.8*	20.5*
COc1cccc(-c2cc3nc(-c4ccccc4)cc(N4CCN(C(=O)c5ccoc5)CC4)n3n2)c1	x	x	-2.3	x	x	-47.0	x	x
C[C@@H]1CNC(=O)c2c(C(=O)N[C@@H](Cc3c[nH]c4ccccc34)C(=O)OC(C)(C)C)ncn21	x	x	-1.9	x	x	8.3	x	x
COc1ccc(-c2cc(C(F)(F)F)nc(S(=O)(=O)CCCC(=O)Nc3cccc(O)c3)n2)cc1OC	4.1	24.5	9.3*	x	x	x	39.6*	32.4*
c1ccc(-c2n[nH]c(-c3ccccn3)n2)nc1	2.4	-10.7	7.7*!	6.8	-8.8	22.1	102.2*	27.2*
COc1cc2c(cc1OC)-c1cc(Nc3ccccc3)nc(=O)n1CC2	-0.9	-3.0	4.2	-3.5	-0.2	29.4	x	x
CCC(=O)Nc1cc2c(cc1Cl)-c1ccccc1C2	x	x	8.4*	x	x	2.5	85.5*	30.7*
N/C(=N/OC(=O)c1ccccc1Cl)c1ncc([N+](=O)[O-])s1	1.9	4.7	14.5*	0.6	-1.1	1.5	103.4*	50.7*
O=C(NCc1ccc(F)cc1)C(c1ccccc1)c1ccccc1	1.3	-2.4	-1.2	-5.1	1.4	1.4	x	x
C=CCn1c(SCC(=O)NCc2ccc3c(c2)OCO3)nc2scc(-c3ccc(F)cc3)c2c1=O	0.7	-5.2	3.1	2.5	12.2	-13.6	x	x
Cc1ccc(C)c(N2CCN(C(=O)c3ccc(Cl)c(NC4=NC5CS(=O)(=O)CC5S4)c3)CC2)c1 (stereo not drawn)	-0.1	13.7	1.0	-4.7	3.5	6.3	x	x
Cc1cc(C)c(C#N)c(SCc2ccccc2[N+](=O)[O-])n1	-0.3	1.4	1.9	-3.3	-0.3	1.6	x	x
CCCCN1C(=O)C(O)(c2ccccc2)c2cc(Br)ccc21 (stereo not drawn)	-2.8	41.8	8.1*	6.9	-5.6	8.5	20.5	13.6*
SMILES	HIF act	Calb FLC	FXN GAA850 act	procasp3 activ	proCasp7 act	Neddyl block	GAA30 FXN cntr	GAA850 confirm
CCN(CC)C(=O)CSc1nc2ccccc2c(=O)n1-c1cccc(OC)c1	-1.1	-9.7	0.0	2.7	-10.1	-1.1	x	x
O=C(OCC1CC(c2ccccc2Cl)=NO1)c1ccc(Br)cc1 (stereo not drawn)	-0.1	2.3	7.6*	12.7	-1.8	-3.5	11.4	4.7
CN(C)c1ccc(O)c2c1CC1CC3[C@@H](N(C)C)C(=O)C(C(N)=O)C(=O)[C@]3(O)C(=O)C1C2=O (stereo partly drawn)	x	x	10.8*	13.5	9.8	-1.4	35.2*	10.9*
CCC1CCc2sc(C(=O)NCC3CCCO3)cc2C1 (stereo not drawn)	x	x	2.8	-7.3	13.9	-6.6	x	x
O=S(=O)(NCCO)c1cccc2cccnc12	x	-2.7	14.3*	3.7	-1.1	-6.5	20.1	5.2
CCOc1cccc(Nc2cc3n(c(=O)n2)CCc2cc(OC)c(OC)cc2-3)c1	0.2	4.1	9.6*	-3.0	1.1	x	21.8	12.1*
C=CCn1nnc2sc3c(c2c1=O)CCC(C)C3 (stereo not drawn)	-0.1	-0.8	8.7*	0.8	1.3	-16.7	71.1*	29.9*
COc1cc(Nc2nc3ccccc3n3nnnc23)cc(OC)c1OC	1.3	6.0	16.7*	3.4	0.3	x	33.1*	9.5*
COc1ccc2sc(-c3ccc(SC)cc3)c(C#CC(C)(C)O)c2c1	x	x	7.8*	-0.9	-4.6	36.3	37.3*	26.1*
CC1(C(=O)NS(=O)(=O)C2CC2)CCN(C(=O)c2ccccc2F)C1 (stereo not drawn)	x	x	-0.2	x	x	-7.5	x	x
Cc1ccc(OCCn2cnc3c(N)ncnc32)cc1	0.8	32.0	8.0*	5.6	8.0	-0.1	-8.0	9.8*
O=C(Cc1ccc(NC(=O)C2CCCN(C(=O)C3CCC3)C2)cc1)Nc1cccc(C(=O)N2CCCC2)c1 (stereo not drawn)	x	x	-1.6	x	x	-10.4	x	x
CCc1cccc2c(C(=O)CCl)c[nH]c12	0.1	x	8.2*	-4.0	-0.3	12.7	31.2*	21.2*
O=C(/C=C/c1ccccc1)NC(=O)c1ccccc1O	2.2	-3.1	5.2	0.2	13.0	16.4	x	x
CC(C)(C)NC(=S)N/N=C\c1ccc(-c2ccc([N+](=O)[O-])cc2)o1	1.0	37.0	2.6	-5.2	3.0	-40.5	x	x
O=C1NC(=O)c2c(NC(=O)C3CCCO3)cccc21 (stereo not drawn)	-0.2	22.3	4.2	-1.3	4.2	28.7	x	x
Cc1ccc2nc(/C(C#N)=C\c3ccc([N+](=O)[O-])o3)[nH]c2c1	-0.7	70.6	8.1*	8.7	-18.2	17.4	-52.1	-13.2
